{
  "source": "ChEMBL document CHEMBL3414472",
  "about": "“Synthesis, SAR, and series evolution of novel oxadiazole-containing 5-lipoxygenase activating protein inhibitors: discovery of 2-[4-(3-{(r)-1-[4-(2-amino-pyrimidin-5-yl)-phenyl]-1-cyclopropyl-ethyl}-[1,2,4]oxadiazol-5-yl)-pyrazol-1-yl]-N,N-dimethyl-acetamide (BI 665915)” (J Med Chem, 2015)",
  "key": {"[1]": {"test": "Fraction unbound in human plasma by equilibrium dialysis method", "assay_type": "ADME, cell-free", "method_in_brief": "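Unbound fraction in human plasma determined by equilibrium dialysis, in duplicate.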"}, "CYP3A4": {"target": "CYP3A4 (Homo sapiens, UniProt P08684)", "sequence (P08684 whole entry)": "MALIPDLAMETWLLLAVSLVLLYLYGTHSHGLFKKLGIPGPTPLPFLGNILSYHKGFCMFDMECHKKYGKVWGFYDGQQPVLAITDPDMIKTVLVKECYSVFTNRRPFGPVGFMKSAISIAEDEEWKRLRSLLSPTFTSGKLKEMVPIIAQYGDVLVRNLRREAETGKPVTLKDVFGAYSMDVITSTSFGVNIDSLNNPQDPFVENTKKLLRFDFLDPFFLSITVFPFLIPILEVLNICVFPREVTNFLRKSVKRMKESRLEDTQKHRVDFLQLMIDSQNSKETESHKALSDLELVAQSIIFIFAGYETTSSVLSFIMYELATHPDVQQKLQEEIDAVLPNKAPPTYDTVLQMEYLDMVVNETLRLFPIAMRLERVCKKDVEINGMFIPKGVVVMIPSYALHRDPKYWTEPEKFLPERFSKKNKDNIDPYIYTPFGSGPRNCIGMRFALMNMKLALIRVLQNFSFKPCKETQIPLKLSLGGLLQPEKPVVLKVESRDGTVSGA", "test": "Induction of CYP3A4 in human hepatocytes using midazolam as substrate assessed as formation of 1'-hydroxymidazolam up to 30 uM preincubated for 48 hrs followed by substrate addition measured up to 120 mins relative to control", "assay_type": "ADME, cell-based, Hepatocyte", "conditions": "probe midazolam, read-out: FC", "method_in_brief": "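Freshly plated, sandwich-cultured, single-donor human hepatocytes were exposed to compound or rifampicin (25 µM) for 48 h, with medium and dosing agent renewed every 24 h. The linear slope of 1'-hydroxymidazolam formation over time (to 120 min) was determined. Fold induction is the compound slope divided by the solvent control slope.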"}, "Canis familiaris": {"system": "Canis familiaris", "test": "Clearance in dog at 1 mg/kg, iv and 10 mg/kg, po relative to hepatic blood flow", "assay_type": "ADME, organism-based, Canis lupus familiaris, Liver", "conditions": "in vivo", "method_in_brief": "(§1)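 iv 1 mg/kg in 70 % PEG; po 10 mg/kg as suspension in 0.5 % methyl cellulose/0.015 % Tween. Blood sampled at 11 timepoints (0, 5, 15, 30 min, 1, 2, 4, 6, 8, 12, 24 h) per dose; mean of n = 3. Clearance expressed as percent of hepatic blood flow.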"}, "[2]": {"test": "Oral bioavailability in dog at 10 mg/kg", "assay_type": "ADME, organism-based, Canis lupus familiaris", "conditions": "in vivo", "method_in_brief": "as §1"}, "[3]": {"test": "Volume of distribution at steady state in cynomolgus monkey at 1 mg/kg, iv and 10 mg/kg, po", "assay_type": "ADME, organism-based, Macaca fascicularis", "conditions": "in vivo, read-out: Vdss", "method_in_brief": "as §1"}, "[4]": {"test": "Plasma concentration in C57BL/6 mouse at 1 mg/kg, po after 2 hrs", "assay_type": "ADME, organism-based", "set-up": "dose 1 mg/kg, route oral"}, "Mus musculus [5]": {"system": "Mus musculus", "test": "In vivo inhibition of FLAP in po dosed C57BL/6 mouse assessed as reduction of LTB4 production in calcimycin-stimulated whole blood after 2 hrs by ELISA", "assay_type": "functional, organism-based"}, "Mus musculus [6]": {"system": "Mus musculus", "test": "In vivo inhibition of FLAP in C57BL/6 mouse assessed as LTB4 production in calcimycin-stimulated whole blood at 1 mg/kg, po after 2 hrs by ELISA (reference value: 100 +/- 13.3%)", "assay_type": "functional", "set-up": "scale not given: the % may be the effect or the level left"}, "[7]": {"target": "T1, Arachidonate 5-lipoxygenase-activating protein (Homo sapiens, UniProt P20292)", "T1 sequence (P20292 whole entry)": "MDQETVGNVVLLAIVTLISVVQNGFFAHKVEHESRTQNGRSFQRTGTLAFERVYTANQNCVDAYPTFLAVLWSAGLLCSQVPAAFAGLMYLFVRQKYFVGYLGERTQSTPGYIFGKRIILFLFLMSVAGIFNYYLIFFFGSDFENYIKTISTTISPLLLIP", "test": "Inhibition of FLAP in calcimycin-stimulated human whole blood assessed as inhibition of LTB4 synthesis preincubated for 15 mins followed by calcimycin stimulation measured after 30 mins", "method_in_brief": "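Heparinized human volunteer blood preincubated with compound 15 min at 37 °C, 5 % CO2; calcimycin 100 µM final, 30 min at 37 °C; spun 2000 rpm 5 min at 4 °C. Supernatant LTB4 measured by HTRF competition (LTB4-XL665 plus anti-LTB4 cryptate, 2 h room temperature). Geometric mean (n ≥ 3) of duplicate 10-point curves.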"}, "Cytochrome P450 2C9": {"target": "Cytochrome P450 2C9 (Homo sapiens, UniProt P11712)", "sequence (P11712 whole entry)": "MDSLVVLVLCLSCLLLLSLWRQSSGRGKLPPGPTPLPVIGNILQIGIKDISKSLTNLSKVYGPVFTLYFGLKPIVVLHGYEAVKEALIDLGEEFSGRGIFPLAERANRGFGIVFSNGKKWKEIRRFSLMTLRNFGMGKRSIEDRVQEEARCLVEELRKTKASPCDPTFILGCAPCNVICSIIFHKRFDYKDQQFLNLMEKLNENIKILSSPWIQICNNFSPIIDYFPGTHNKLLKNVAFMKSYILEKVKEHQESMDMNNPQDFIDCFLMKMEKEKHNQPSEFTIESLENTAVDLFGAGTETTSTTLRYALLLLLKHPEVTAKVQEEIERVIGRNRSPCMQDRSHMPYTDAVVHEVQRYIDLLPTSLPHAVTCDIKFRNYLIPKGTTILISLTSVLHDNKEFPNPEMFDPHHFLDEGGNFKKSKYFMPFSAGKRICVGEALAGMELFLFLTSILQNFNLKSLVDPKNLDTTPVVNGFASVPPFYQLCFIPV", "test": "Inhibition of CYP2C9 in human liver microsomes using dichlofenac as substrate preincubated for 10 mins followed by NADPH addition measured after 6 mins", "assay_type": "ADME", "method_in_brief": "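Human liver microsomes (0.05 mg/mL protein) with cocktail substrates: 4 µM diclofenac (2C9), 3 µM dextromethorphan (2D6), 2.5 µM midazolam (3A4). Compound in 0.1 M potassium phosphate pH 7.4 preincubated 10 min at 37 °C; NADPH added, reaction 6 min at 37 °C.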"}, "[8]": {"test": "Metabolic stability in human liver microsomes at 1 uM preincubated for 10 mins followed by NADPH addition measured over 60 mins by LC/MS analysis relative to hepatic blood flow", "assay_type": "ADME", "conditions": "read-out: Stability", "method_in_brief": "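Human liver microsomes (1 mg/mL protein) with test compound at 1 µM, preincubated 10 min at 37 °C before adding NADPH. Remaining compound followed over a 0–60 min time course, as duplicate 8-timepoint curves. The slope of ln(% remaining) against time gives clearance, expressed as percent of hepatic blood flow.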"}, "[9]": {"target": "T2, Polyunsaturated fatty acid 5-lipoxygenase (Homo sapiens) (UniProt P09917)", "T2 sequence (whole entry)": "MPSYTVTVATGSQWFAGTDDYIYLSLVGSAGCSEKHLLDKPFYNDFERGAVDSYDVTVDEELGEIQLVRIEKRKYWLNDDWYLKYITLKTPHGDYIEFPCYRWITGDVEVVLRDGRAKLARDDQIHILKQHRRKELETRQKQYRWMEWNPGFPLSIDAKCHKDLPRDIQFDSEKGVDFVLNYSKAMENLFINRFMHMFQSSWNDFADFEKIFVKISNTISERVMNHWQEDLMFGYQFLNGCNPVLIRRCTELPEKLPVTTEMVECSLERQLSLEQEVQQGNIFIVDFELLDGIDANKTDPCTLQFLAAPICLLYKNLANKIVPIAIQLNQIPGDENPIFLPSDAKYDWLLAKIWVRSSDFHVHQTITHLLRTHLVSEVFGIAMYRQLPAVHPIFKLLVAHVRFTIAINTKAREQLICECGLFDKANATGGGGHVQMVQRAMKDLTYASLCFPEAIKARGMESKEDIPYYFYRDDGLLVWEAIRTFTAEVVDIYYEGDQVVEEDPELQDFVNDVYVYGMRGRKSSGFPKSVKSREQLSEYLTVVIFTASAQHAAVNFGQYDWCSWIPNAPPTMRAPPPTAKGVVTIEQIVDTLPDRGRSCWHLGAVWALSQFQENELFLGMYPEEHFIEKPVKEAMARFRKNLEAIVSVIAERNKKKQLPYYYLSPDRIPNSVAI", "test": "Inhibition of 5-LO (unknown origin) at 10 uM relative to control"}, "[10]": {"target": "T3, Prostaglandin G/H synthase 2 (Homo sapiens) (UniProt P35354)", "T3 sequence (whole entry)": "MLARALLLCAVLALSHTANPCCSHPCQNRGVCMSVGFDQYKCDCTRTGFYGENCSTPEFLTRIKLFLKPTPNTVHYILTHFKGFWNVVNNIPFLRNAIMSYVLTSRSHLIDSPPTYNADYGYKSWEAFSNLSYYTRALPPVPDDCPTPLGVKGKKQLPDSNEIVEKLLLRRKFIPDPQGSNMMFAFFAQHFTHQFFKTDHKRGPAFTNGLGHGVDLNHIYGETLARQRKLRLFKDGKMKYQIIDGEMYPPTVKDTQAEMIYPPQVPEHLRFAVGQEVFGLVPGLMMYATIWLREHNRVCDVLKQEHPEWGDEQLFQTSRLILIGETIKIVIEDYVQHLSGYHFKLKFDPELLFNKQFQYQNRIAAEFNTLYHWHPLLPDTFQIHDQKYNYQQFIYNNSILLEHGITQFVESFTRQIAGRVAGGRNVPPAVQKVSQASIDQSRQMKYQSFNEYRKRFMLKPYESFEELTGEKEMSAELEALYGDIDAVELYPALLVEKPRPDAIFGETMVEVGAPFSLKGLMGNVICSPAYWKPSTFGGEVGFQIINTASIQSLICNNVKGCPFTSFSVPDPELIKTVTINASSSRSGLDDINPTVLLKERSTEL", "test": "Inhibition of cycloxygenase-2 (unknown origin) at 10 uM relative to control"}},
  "data": [
    {"smiles": "CN(C)C(=O)Cn1cc(-c2nc([C@@](C)(c3ccc(-c4cnc(N)nc4)cc3)C3CC3)no2)cn1", "note": "[BI 665915]", "values": [
      {"measurement": "fraction unbound", "setting": "[1]", "value": 0.047},
      {"measurement": "fold induction at 2 h", "setting": "CYP3A4", "value": 2},
      {"measurement": "CL", "setting": "Canis familiaris", "value": 2.8, "unit": "%"},
      {"measurement": "bioavailability", "setting": "[2]", "value": 58, "unit": "%"},
      {"measurement": "Vd", "setting": "[3]", "value": 0.5, "unit": "L/kg"},
      {"measurement": "concentration at 2 h", "setting": "[4]", "value": 1700, "unit": "nM"},
      {"measurement": "inhibition", "setting": "Mus musculus [5]", "value": "Dose-dependent effect"},
      {"measurement": "Activity", "setting": "Mus musculus [6]", "value": 110.6, "unit": "%"},
      {"measurement": "IC50", "setting": "[7]", "value": 45, "unit": "nM"},
      {"measurement": "IC50", "setting": "Cytochrome P450 2C9", "value": "> 30000", "unit": "nM"},
      {"measurement": "hepatic extraction ratio at 1 h, 1 µM", "setting": "[8]", "value": 0.33},
      {"measurement": "inhibition", "setting": "[9]", "value": "< 50", "unit": "%"},
      {"measurement": "inhibition", "setting": "[10]", "value": "< 50", "unit": "%"}
    ]}
  ]
}
